According to ChEMBL document CHEMBL3861950, “Design, synthesis and evaluation of novel 19F magnetic resonance sensitive protein tyrosine phosphatase inhibitors” (Medchemcomm, 2016):

Key:
[1] = target: T1, Tyrosine-protein phosphatase non-receptor type 1 (Homo sapiens, UniProt P18031); test: Inhibition of recombinant PTP1B (unknown origin) using pNPP as substrate by spectrophotometric method
T1 sequence (P18031 whole entry): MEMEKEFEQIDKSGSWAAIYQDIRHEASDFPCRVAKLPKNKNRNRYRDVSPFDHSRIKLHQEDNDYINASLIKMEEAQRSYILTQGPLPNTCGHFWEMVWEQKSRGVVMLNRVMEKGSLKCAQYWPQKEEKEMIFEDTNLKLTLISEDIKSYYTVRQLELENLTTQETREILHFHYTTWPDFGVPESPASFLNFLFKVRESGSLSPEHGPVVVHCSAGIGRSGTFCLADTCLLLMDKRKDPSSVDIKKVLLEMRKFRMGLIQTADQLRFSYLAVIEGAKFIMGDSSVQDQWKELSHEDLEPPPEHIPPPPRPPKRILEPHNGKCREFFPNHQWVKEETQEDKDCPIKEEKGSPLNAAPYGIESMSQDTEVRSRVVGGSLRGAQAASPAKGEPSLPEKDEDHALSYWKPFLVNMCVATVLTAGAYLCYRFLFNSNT
Method in brief: (§1)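 Recombinant PTP prepared in-house, assayed with pNPP substrate in 50 mM 3,3-dimethylglutarate buffer pH 7.0 containing 1 mM EDTA and 150 mM NaCl at 25 °C, in 96-well format. p-Nitrophenol product was quantified by absorbance at 405 nm. Non-enzymatic pNPP hydrolysis was corrected using a no-enzyme control.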

[2] = target: T2, Tyrosine-protein phosphatase non-receptor type 22 (Homo sapiens, UniProt Q9Y2R2); test: Inhibition of recombinant LYP (unknown origin) using pNPP as substrate by spectrophotometric method; method in brief: as §1
T2 sequence (Q9Y2R2 whole entry): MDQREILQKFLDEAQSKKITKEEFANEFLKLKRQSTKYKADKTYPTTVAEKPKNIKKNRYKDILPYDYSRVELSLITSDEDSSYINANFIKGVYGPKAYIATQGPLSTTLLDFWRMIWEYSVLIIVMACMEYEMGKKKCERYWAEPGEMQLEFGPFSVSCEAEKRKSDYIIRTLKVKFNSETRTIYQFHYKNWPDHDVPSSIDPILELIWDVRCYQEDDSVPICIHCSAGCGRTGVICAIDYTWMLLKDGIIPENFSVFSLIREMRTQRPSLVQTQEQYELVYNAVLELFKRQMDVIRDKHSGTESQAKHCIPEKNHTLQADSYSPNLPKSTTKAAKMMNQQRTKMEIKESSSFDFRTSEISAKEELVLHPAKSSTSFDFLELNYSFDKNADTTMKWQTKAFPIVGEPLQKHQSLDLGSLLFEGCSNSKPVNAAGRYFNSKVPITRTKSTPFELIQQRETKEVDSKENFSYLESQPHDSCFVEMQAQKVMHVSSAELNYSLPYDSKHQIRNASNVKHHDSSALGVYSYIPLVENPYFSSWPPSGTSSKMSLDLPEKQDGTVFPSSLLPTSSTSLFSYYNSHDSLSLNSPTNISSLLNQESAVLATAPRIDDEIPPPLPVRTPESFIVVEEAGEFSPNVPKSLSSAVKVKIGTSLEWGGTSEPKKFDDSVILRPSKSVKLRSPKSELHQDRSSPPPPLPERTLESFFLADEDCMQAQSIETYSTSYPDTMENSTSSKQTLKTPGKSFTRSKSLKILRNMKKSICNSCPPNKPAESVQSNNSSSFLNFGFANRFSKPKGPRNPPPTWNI

[3] = Inhibition of recombinant Mycobacterium tuberculosis PTPB using pNPP as substrate by spectrophotometric method
Method in brief: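 Recombinant enzyme made in-house. Substrate pNPP in 50 mM 3,3-dimethylglutarate buffer, pH 7.0, with 1 mM EDTA and 150 mM NaCl, at 25 °C, screened in 96-well format. p-Nitrophenol product read at 405 nm. Non-enzymatic pNPP hydrolysis was corrected using a control without enzyme.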

[4] = target: T3, Tyrosine-protein phosphatase non-receptor type 11 (Homo sapiens, UniProt Q06124); test: Inhibition of recombinant SHP2 (unknown origin) using pNPP as substrate by spectrophotometric method; method in brief: as §1
T3 sequence (Q06124 whole entry): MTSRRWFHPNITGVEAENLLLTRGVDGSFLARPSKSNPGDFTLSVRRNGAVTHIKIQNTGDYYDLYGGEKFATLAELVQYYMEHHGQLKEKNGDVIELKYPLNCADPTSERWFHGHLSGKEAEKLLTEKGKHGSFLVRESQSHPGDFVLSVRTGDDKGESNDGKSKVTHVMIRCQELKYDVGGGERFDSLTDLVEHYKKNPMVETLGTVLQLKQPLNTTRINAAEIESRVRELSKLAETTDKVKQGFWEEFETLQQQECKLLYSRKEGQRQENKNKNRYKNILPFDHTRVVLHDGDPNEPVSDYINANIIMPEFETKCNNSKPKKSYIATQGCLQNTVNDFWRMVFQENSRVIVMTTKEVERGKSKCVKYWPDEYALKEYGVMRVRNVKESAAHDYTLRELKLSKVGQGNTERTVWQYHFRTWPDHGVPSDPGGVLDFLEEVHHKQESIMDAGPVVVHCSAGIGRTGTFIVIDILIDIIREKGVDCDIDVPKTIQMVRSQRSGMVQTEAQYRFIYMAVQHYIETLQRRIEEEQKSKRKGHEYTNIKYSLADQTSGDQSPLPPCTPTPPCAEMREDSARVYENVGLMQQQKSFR

[5] = target: Tyrosine-protein phosphatase non-receptor type 13 (Homo sapiens, UniProt Q12923); test: Inhibition of recombinant FAP1 (unknown origin) using pNPP as substrate by spectrophotometric method; method in brief: as §1
Sequence of Tyrosine-protein phosphatase non-receptor type 13 (Q12923 whole entry): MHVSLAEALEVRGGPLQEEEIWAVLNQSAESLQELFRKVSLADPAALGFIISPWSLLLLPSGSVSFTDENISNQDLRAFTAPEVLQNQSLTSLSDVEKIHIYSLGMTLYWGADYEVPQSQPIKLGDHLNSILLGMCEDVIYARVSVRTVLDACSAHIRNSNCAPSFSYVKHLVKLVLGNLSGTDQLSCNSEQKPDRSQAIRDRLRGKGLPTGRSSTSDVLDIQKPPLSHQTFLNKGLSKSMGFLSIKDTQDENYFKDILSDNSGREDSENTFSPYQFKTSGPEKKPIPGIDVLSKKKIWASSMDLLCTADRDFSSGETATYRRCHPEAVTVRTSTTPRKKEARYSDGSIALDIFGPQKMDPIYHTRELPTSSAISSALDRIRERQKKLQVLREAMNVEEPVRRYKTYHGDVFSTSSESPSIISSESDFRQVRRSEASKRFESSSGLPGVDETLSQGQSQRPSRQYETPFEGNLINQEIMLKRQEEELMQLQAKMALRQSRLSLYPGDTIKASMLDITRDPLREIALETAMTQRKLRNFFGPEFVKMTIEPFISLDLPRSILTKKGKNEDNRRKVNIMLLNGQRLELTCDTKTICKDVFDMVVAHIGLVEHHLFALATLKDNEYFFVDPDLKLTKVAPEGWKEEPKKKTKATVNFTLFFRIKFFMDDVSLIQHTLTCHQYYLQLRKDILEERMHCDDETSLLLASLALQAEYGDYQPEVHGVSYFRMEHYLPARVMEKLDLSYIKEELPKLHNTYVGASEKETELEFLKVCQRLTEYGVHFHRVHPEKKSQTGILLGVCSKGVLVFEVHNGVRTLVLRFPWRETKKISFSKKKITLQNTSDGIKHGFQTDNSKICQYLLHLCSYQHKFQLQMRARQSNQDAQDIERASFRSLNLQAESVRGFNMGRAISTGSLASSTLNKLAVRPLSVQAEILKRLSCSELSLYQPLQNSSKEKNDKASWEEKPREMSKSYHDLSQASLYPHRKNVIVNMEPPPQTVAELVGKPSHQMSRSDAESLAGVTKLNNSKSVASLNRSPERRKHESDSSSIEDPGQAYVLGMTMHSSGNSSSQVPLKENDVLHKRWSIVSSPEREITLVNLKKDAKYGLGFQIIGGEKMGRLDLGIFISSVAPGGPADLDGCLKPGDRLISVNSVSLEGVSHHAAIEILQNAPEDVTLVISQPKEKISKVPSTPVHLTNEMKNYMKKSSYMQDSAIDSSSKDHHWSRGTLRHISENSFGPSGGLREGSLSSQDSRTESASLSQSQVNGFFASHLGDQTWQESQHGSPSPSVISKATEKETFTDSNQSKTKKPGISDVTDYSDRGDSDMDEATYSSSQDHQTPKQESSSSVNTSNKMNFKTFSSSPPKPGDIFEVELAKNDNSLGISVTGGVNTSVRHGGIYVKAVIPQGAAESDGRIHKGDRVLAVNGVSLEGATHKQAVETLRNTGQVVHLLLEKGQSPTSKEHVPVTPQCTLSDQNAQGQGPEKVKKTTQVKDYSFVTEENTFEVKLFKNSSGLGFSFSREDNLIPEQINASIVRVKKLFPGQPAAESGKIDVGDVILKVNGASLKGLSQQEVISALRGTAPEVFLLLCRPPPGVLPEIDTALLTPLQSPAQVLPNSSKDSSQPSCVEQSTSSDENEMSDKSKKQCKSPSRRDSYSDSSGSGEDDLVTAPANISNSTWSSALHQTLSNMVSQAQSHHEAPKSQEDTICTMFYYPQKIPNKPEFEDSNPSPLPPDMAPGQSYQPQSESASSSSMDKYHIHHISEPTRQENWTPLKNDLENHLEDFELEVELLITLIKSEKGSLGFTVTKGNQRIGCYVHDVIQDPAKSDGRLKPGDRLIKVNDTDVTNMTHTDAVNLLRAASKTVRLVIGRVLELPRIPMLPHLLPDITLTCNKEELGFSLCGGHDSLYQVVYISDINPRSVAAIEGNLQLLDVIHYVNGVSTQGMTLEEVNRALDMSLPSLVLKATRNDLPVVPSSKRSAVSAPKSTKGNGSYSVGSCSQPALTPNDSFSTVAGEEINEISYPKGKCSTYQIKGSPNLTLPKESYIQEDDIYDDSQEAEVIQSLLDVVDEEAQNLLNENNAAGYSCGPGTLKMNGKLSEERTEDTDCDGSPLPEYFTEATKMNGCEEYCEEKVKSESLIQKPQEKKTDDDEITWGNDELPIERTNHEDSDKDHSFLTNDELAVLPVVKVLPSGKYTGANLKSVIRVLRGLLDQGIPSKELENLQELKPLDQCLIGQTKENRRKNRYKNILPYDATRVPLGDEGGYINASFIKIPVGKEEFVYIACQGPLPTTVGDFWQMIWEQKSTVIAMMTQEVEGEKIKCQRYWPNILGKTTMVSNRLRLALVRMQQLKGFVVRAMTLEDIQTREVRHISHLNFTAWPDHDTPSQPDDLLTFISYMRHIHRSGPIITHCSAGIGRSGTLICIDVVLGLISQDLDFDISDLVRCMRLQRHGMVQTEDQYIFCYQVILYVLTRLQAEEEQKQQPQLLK

[6] = target: T4, Receptor-type tyrosine-protein phosphatase C (Homo sapiens, UniProt P08575); test: Inhibition of recombinant CD45 (unknown origin) using pNPP as substrate by spectrophotometric method; method in brief: as §1
T4 sequence (P08575 whole entry): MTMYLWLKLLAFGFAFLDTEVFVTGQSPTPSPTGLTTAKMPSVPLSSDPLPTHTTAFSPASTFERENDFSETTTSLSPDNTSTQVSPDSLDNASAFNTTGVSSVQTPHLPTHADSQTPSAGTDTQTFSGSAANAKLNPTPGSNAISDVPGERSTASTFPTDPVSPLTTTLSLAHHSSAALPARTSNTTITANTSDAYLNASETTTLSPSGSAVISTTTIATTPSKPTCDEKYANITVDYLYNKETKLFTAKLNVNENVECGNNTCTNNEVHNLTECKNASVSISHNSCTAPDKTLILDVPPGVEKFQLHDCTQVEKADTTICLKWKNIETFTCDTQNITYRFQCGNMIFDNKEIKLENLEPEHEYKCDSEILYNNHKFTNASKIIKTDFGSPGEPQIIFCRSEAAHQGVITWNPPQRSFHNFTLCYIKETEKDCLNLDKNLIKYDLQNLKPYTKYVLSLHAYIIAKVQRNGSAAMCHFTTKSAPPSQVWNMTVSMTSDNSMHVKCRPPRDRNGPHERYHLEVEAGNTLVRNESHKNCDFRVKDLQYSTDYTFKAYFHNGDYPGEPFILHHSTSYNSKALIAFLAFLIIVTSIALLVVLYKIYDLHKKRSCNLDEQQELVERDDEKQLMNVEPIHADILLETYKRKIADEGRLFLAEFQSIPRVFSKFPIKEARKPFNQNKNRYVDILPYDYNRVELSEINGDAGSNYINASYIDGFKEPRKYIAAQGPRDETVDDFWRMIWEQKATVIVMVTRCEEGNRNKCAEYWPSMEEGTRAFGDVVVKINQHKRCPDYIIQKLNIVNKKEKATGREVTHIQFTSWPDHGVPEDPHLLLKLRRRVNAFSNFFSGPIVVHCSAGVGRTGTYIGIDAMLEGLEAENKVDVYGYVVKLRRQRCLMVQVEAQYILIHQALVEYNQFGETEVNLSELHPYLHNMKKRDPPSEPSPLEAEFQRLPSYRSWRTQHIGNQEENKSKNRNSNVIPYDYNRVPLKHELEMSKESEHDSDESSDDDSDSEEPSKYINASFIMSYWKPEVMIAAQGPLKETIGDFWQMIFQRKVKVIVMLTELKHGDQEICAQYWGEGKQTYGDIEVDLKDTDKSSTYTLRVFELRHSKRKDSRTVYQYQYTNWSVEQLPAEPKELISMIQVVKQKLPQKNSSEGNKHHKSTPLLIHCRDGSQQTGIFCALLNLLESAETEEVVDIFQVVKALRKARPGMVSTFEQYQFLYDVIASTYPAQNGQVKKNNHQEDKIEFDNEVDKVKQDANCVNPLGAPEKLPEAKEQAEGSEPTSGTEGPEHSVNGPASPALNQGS

| SMILES | IC50 [1] [µM] | IC50 [2] [µM] | IC50 [3] [nM] | IC50 [4] [µM] | IC50 [5] [µM] | IC50 [6] [µM] |
| --- | --- | --- | --- | --- | --- | --- |
| O=C(COc1ccc2cc(C(O)(C(F)(F)F)C(F)(F)F)c(O)cc2c1)NCc1ccccc1 | > 20 | > 20 | > 20000 | > 20 | > 20 | > 20 |
| CCN(CC)C(=O)COc1ccc2cc(C(O)(C(F)(F)F)C(F)(F)F)c(O)cc2c1 | > 20 | > 20 | > 20000 | > 20 | > 20 | > 20 |
| O=C(COc1ccc2cc(C(O)(C(F)(F)F)C(F)(F)F)c(O)cc2c1)Nc1nc2ccccc2s1 | > 20 | 14.3 | 2600 | 12.8 | 9.9 | 10.9 |
| O=C(COc1ccc2cc(C(O)(C(F)(F)F)C(F)(F)F)c(O)cc2c1)N1c2ccccc2Sc2ccccc21 | 6.6 | 3.4 | 2900 | 3.2 | 2.2 | 2.8 |
